# Experimental data collected from several papers.
# Each line is one published result; the experiments were not run side by side.
# Target: Serine/threonine-protein kinase Sgk2 (SGK2, Homo sapiens, UniProt Q9HBY8)
# Sequence (Q9HBY8 1-367, as in one of the studies): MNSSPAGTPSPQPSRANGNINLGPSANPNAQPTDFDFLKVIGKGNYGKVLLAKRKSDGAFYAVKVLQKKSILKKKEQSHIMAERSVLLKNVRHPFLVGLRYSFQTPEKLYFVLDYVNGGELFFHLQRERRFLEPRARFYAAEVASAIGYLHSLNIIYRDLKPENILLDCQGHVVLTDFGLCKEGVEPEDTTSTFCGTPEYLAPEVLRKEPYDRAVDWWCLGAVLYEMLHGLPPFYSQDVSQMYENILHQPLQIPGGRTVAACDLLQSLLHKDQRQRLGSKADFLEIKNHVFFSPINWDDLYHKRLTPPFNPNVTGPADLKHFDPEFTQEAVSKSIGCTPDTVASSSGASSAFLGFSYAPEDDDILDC
Structure (SMILES),read-out,mode,method,concentration,quantity,value
Cn1cnc(Br)c1C1=CN(c2ncnc3[nH]cnc23)CCS1,enzyme activity,inhibitor,radiometric,50 nM,inhibition,20.8%
Cc1nccc(COC(=O)N2C[C@@H]3[C@@H](CNC(=O)c4ccc5[nH]nnc5c4)[C@@H]3C2)n1,cell-free assay,,competition with immobilised ligand,1 µM,remaining binding,100%
Cc1cc(NC(=O)c2cccc3cc(-c4cccc5[nH]nc(N)c45)ccc23)ccc1F,enzyme activity,inhibitor,,0.1 µM,activity vs control,76%
Cc1ccc(NC(=O)c2ccc(C)c(C(F)(F)F)c2)cc1C#Cc1nn(C2CCC(O)CC2)c2ncnc(N)c12 (centres unmarked),cell-free assay,,,10 µM,remaining signal,97%
CCC(=N\O)/C(C)=C/c1ccc(F)cc1,cell-free assay,,competition with immobilised ligand,1 µM,remaining binding,78%
CC(C)(C)c1nc(-c2cccc(NS(=O)(=O)c3c(F)cccc3F)c2F)c(-c2ccnc(N)n2)s1,enzyme activity,inhibitor,radiometric,1 µM,remaining activity,101%
CCCOc1ccc(OC)c(F)c1C(=O)c1ccc(C(=O)N[C@@H]2CNC[C@H]2NC(=O)c2ccc3[nH]ncc3c2)cc1,enzyme activity,inhibitor,,50 nM,remaining activity,72%
Nc1ncnc2occ(-c3ccc(NC(=O)Nc4cc(C(F)(F)F)ccc4F)cc3)c12,cell-free assay,inhibitor,,20 µM,remaining signal,13%
O=C1CCc2cc(Nc3cc(OC4CCOCC4)c([N+](=O)[O-])cc3Cl)ccc2N1,cell-free assay,,competition with immobilised ligand,1 µM,remaining binding,80%
COc1cc2ncnc(Nc3ccc(Oc4ccccc4)c(C)c3C)c2cc1OC,enzyme activity,inhibitor,,1 µM,inhibition,0%
CCN(CC)c1ccc(C2=NNC(=O)CC2C)cc1[N+](=O)[O-] (centres unmarked),enzyme activity,inhibitor,,10 µM,remaining activity,104%
O=C(Nc1cnn(-c2csc(C(=O)NC3COC3)c2)c1)Nc1c(F)cccc1Cl,enzyme activity,inhibitor,,5 µM,remaining activity,88.6%
CNC(=O)c1cc(Oc2ccc(NC(=O)Nc3ccc(Cl)c(C(F)(F)F)c3)cc2)ccn1,enzyme activity,inhibitor,,0.3 µM,inhibition,3%
Cc1cnc(NC2CCOCC2)nc1-n1cnc(C(=O)NC(CN)c2cc(F)cc(Cl)c2)c1 (centres unmarked),enzyme activity,inhibitor,radiometric,1 µM,remaining activity,25%
CSc1cccnc1N1CCN(Cc2nc3ccccc3[nH]2)CC1,cell-free assay,,competition with immobilised ligand,1 µM,remaining binding,81%
CCCS(=O)(=O)Nc1ccc(F)c(C(=O)c2c[nH]c3ncc(-c4ccc(Cl)cc4)cc23)c1F,enzyme activity,inhibitor,,1 µM,inhibition,< 10%
CNc1cccc2cc(C(=O)Nc3ccc(C(=O)O)cc3)c(=O)[nH]c12,enzyme activity,inhibitor,,10 µM,inhibition,-1.2%
CCc1ccccc1C(=O)Nc1n[nH]c2c(C)c(F)c(C3C(C#N)=C(C)N(C)C(C)=C3C#N)cc12,cell-free assay,,competition with immobilised ligand,1 µM,remaining binding,100%
CC(C)(O)[C@H]1CC[C@H](Nc2ccc3ncc(-c4cccc(C(F)(F)F)c4)n3n2)CC1,enzyme activity,inhibitor,,1 µM,remaining activity,96.1%
Cc1ccc(Nc2nccc(N(C)c3ccc4c(C)n(C)nc4c3)n2)cc1S(N)(=O)=O,enzyme activity,inhibitor,,10 µM,inhibition,10%
O=C1NC(=O)c2cc(Nc3ccc(F)cc3)c(Nc3ccc(F)cc3)cc21,cell-free assay,,,0.5 µM,remaining signal,99.7%
CCN(CC)CCNC(=O)c1c(C)[nH]c(/C=C2\C(=O)Nc3ccc(F)cc32)c1C,enzyme activity,inhibitor,,10 µM,inhibition,48%
Nc1c(C(=O)NCc2ccc(C(=O)NCCCC3CCCCC3)cc2)cnn1-c1ccccc1,cell-free assay,,competition with immobilised ligand,0.1 µM,remaining binding,72%
